Assay outcomes (PubChem BioAssay)
A selection: hits, their analogues and other compounds. The true share with any hit is near 2.1%.
Arbovirus inh: antivirals against arbovirus infection, primary screen, cell-based, full library, 10K replicate subset; arbovirus infection cell-based antiviral screen; inhibition, % at 10 µM; 200,000 tested, 0.37% active; AID 1251, 2008; in the data active = inhibition above about 30%
MT stabilizer: microtubule stabilizers in HeLa cells, primary screen, imaging, high-content imaging; HeLa tubulin immunostaining HCS, 24 h; share of cells brighter than vehicle mean+2SD; % tubulin-high responders, % at 10 µM; 200,000 tested, 0.83% active; AID 2205, 2009;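 active = plate Z-score above 3 for both tubulin-high and condensed-nucleus cell shares, with cell loss under 80%, at 10 µM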;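 note: anti alpha tubulin signal scored within the nucleus-defined area of each cell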
ABCB1 inh: ABCB1 efflux pump inhibitors, primary screen, cell-based, multiplex, flow cytometry, ABCG2 counter-screen | CCRF-Adr cells, JC-1 efflux | inhibition, % at 6.6 µM | 190,000 tested, 0.067% active; in the data active = inhibition above about 40%;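 note: higher value means more JC-1 retained so stronger ABCB1 efflux block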
Target sequence (P08183 whole entry, looked up): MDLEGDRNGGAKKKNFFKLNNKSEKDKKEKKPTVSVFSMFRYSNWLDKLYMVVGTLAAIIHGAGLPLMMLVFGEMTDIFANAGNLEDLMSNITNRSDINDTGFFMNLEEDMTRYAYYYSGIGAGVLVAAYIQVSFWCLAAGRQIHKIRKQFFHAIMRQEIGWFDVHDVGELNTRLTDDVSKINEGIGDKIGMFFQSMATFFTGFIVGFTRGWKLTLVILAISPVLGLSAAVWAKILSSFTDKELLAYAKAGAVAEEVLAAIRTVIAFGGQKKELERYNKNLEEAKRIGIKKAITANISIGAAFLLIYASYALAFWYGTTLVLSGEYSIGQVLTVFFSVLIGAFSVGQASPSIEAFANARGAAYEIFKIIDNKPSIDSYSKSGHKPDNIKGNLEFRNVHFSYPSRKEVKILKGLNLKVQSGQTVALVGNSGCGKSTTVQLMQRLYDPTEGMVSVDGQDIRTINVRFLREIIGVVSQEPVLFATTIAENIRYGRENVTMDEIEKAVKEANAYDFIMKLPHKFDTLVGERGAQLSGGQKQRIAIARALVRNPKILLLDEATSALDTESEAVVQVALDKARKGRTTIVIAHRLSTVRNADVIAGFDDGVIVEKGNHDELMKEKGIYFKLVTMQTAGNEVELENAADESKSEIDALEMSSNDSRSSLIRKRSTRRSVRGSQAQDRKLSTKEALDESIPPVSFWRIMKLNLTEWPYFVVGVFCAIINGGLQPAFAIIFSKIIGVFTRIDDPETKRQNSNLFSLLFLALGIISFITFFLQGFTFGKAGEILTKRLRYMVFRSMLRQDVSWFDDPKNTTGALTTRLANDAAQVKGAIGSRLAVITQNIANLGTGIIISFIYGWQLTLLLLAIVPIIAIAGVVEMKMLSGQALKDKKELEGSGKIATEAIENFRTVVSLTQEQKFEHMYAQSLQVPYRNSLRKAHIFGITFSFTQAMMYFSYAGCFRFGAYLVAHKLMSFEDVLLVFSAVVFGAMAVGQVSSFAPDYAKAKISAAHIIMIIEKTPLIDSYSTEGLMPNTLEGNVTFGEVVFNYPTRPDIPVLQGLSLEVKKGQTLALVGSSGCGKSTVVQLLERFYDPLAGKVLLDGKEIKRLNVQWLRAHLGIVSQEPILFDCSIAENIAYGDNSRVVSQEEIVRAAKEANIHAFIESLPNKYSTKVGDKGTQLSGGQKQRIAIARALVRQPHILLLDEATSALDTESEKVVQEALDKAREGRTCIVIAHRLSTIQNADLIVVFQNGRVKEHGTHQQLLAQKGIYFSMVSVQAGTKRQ
ABCG2 block: ABCG2 efflux pump inhibitors, primary screen, multiplex with ABCB1, IgMXP3 cells, flow cytometry. JC-1 efflux. inhibition, % at 6.6 µM. Broad substrate specificity ATP-binding cassette transporter ABCG2 (Homo sapiens), Q9UNQ0. 190,000 tested, 0.1% active;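 active = inhibition above 80%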
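Test system: IgMXP3 cells (ABCG2) mixed with DDAO far-red-labelled CCRF-Adr cells (ABCB1). Reagent: JC-1 transporter substrate. Compound dosing: single test compound dose, 6.6 µM final. Times: 10 min compound exposure, 25 °C. Detection: flow cytometry of retained JC-1 fluorescence. Read-out basis: efflux inhibition in percent versus controls. Controls: nicardipine and DMSO wells.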
bCat nuc transl: modulators of beta-catenin nuclear translocation, primary screen, imaging, HeLa cells, immunofluorescence, high-content | AID 1665, 2009 | 190,000 tested, 0.3% active | nuclear translocation activity, % at 5 µM;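 active = nuclear translocation activity above 50% at 5 µM, with a well cell count of 50 or more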;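 note: per-cell ratio of nuclear to cytoplasmic median beta-catenin stain intensity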
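System: HeLa cells, endogenous beta-catenin; compound dosing: 5 µM primary single dose, 0.1% DMSO, 0.02–20 µM confirmation series; incubation: 24 h compound exposure at 37°C, 5% CO2; signal: beta-catenin immunofluorescence imaging with DAPI; evaluation: % activation, nuclear-to-cytoplasmic median beta-catenin signal ratio per cell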
Autophagy HCS: autophagy modulators in MEF cells, primary screen, imaging, high-content, MEF GFP-LC3. MEF GFP-LC3 puncta imaging; test concentration mostly 10 µM. 190,000 tested, 0.98% active. calls only at 10 µM (by protocol);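 active = percentage of spot-positive cells more than 3 SD above its plate mean, without a fluorescence outlier flag or 80% toxicity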
Of the large screens only hits and unclear results are named; the others gave an inactive call; ! = a repeat was not active.

COc1ccc(C(=O)/C=C2/c3ccccc3CC(C)(C)N2C)cc1	MT stabilizer 28 (no result: bCat nuc transl)
CCOc1ccc(C2C=C(c3ccc(C)cc3)Nc3nnnn32)cc1 (stereo not given)	none (no result: bCat nuc transl)
CCOC(=O)c1c(O)c2c(n(Cc3ccco3)c1=O)CCCC2	Arbovirus inh 31
COc1cc(/C=N/N=C(N)N)ccc1OCc1ccc(Cl)cc1	MT stabilizer 67
Cc1cccc(C)c1NC(=O)COC(=O)c1cccnc1	Autophagy HCS active
O=C(Nc1ncc(Cc2ccc(SC(F)F)cc2)s1)c1ccccc1	MT stabilizer 34
Cc1cc(C)nc(NS(=O)(=O)c2ccc(NC(=O)c3ccco3)cc2)n1	none
Cc1cc2c(cc1C)C(c1ccccc1Br)CC(=O)N2 (stereo not given)	none
COc1nc(NCCN2CCOCC2)nc(Nc2ccccc2)n1	none
CCOC(=O)C1C(=O)NC(c2ccccc2)=NC1c1ccc(F)cc1 (stereo not given)	none (no result: bCat nuc transl)
CC1(C)Oc2ccc(C(=O)NC3CC3)cc2N(CC(=O)N2CCOCC2)C1=O	none
COc1cc2c(O)c3c(c(-c4ccc5c(c4)OCO5)c2cc1OC)C(=O)OC3	Autophagy HCS active
CCOc1ccccc1C1CC(=O)NC2=C1C(=O)CCC2 (stereo not given)	MT stabilizer 58
CCN(CC)c1nc2ccccc2nc1C(C#N)C(=O)NCCCOC (stereo not given)	none
COc1ccc(CNC(=O)CSc2cccc3cccnc23)cc1	none (no result: Arbovirus inh, MT stabilizer, ABCB1 inh, ABCG2 block, Autophagy HCS)
COc1ccc2nc3oc(C(=O)N4CCN(c5cccc(C(F)(F)F)c5)CC4)cc3cc2c1	MT stabilizer 13
CN(C)C(CNC(=O)c1ccc(S(=O)(=O)N(C)C)cc1)Cc1ccccc1 (stereo not given)	Autophagy HCS active
CCOc1ccccc1NC(=O)CN1CCC(NC(=O)c2ccccc2)CC1	none
CN1/C(=C\C=C(/C#N)C(=O)Nc2ccccc2F)C(C)(C)c2ccccc21	none
CCn1c2ccccc2c2cc(NC(=O)c3cc(C)on3)ccc21	MT stabilizer 20
CC(=O)Nc1sc(N/N=C\c2ccc(O)cc2)nc1-c1cccs1	none (no result: Arbovirus inh, MT stabilizer, ABCB1 inh, ABCG2 block, Autophagy HCS)
Cc1ccccc1OCc1nc(-c2ccc(NC(=O)c3ccco3)cc2)no1	none
O=C(Cc1ccc(Cl)cc1)Nc1ccc2oc(=O)ccc2c1	none (no result: Arbovirus inh, MT stabilizer, ABCB1 inh, ABCG2 block, Autophagy HCS)
O=C(Nc1ccc(O)cc1)c1cccc(Oc2ccc([N+](=O)[O-])cc2)c1	MT stabilizer 37
N#CC1=C(N)Oc2cc3ccccc3cc2C1c1cccnc1 (stereo not given)	MT stabilizer 56
CCN(CC)CC(=O)n1c2c(c3ccccc31)CCCC2	none
CC(=O)c1ccc(NC(=O)C2(S(=O)(=O)c3ccccc3)CC2)cc1	none
COc1ccc(-c2cn3c(C)c(C(=O)Nc4cc(NC(C)=O)ccc4OC)sc3n2)cc1	MT stabilizer 34
Cc1cc(C)c2cc(CN(CC3CCCO3)S(=O)(=O)c3ccc4c(c3)OCCO4)c(=O)[nH]c2c1 (stereo not given)	none
Cc1cccc(NC(=S)NNC(=O)c2cc3c(s2)CCC(C)C3)c1C (stereo not given)	none (no result: bCat nuc transl)
Cc1cccc(Nc2ncnc3ccc(Br)cc23)c1	none
CC(=O)C1=C(O)CC(c2ccccc2)CC1=NCCc1ccccc1 (stereo not given)	none
CC1=CC(C)(C)N(S(=O)(=O)c2ccc(C)cc2)c2ccc(C)cc21	Autophagy HCS active (no result: bCat nuc transl)
CC(C)(C)c1nc(SCC(=O)c2ccccc2)c2ccccc2n1	Autophagy HCS active
O=C(CSc1nc2nn(-c3ccccc3)c(=O)c-2c2n1CCCCC2)NCCc1ccccc1	Arbovirus inh 32
CCOCc1c(C(=O)NC2=Nc3ccccc3NC(CC)=C2C(=O)OCC)oc2ccccc12	MT stabilizer 20
O=C(CSc1nc(-c2ccco2)cc(C(F)(F)F)n1)Nc1cccnc1	MT stabilizer 58.0
CC(C)Cc1csc(NC(=O)c2ccc(Cl)cc2)c1C(=O)O	none
CC(=O)NC1CCN(C(=O)N2CCCC2)CC1	Autophagy HCS active
COc1ccc(Br)cc1CN(C)CC(=O)Nc1c(Cl)cccc1Cl	Arbovirus inh 30
CCN(CC(=O)NC1CCS(=O)(=O)C1)S(=O)(=O)c1ccc(F)cc1 (stereo not given)	none
C[C@]12CC[C@@H]3c4ccc(OC(=O)c5ccccc5)cc4CC[C@H]3[C@@H]1CC[C@@H]2O	Autophagy HCS active
Cc1cc(Nc2ccccc2)n(-c2ccccc2)n1	none (no result: bCat nuc transl)
O=C(N/N=C/C=C/c1ccc2c(c1)OCO2)c1ccc([N+](=O)[O-])cc1	none (no result: bCat nuc transl)
COc1ccc(CN(C(=O)c2ccco2)c2ccc(C)c(C)c2)cc1	MT stabilizer 16
Cc1cccc(C)c1NC(=O)COC(=O)c1c2c(nc3ccccc13)/C(=C\c1ccc3c(c1)OCO3)CCC2	Autophagy HCS active (no result: bCat nuc transl)
COc1ccc(NC(=O)C(=O)N/N=C/c2cc(C)n(-c3cccc(Cl)c3Cl)c2C)c(OC)c1	Arbovirus inh 32
O=C(N/N=C/c1ccc2c(c1)OCO2)c1sc2cc(Cl)ccc2c1Cl	MT stabilizer 19
COc1ccc(-c2oc3ncnc(NCCN4CCOCC4)c3c2-c2ccc(OC)cc2)cc1	Autophagy HCS active
O=C(Nc1ccc(Br)cc1F)C1CCN(c2nnc(-n3cccc3)s2)CC1	none (no result: bCat nuc transl)
Cn1c(=O)[nH]c(=O)c2c1nc(CN1CCOCC1)n2CCCO	none (no result: bCat nuc transl)
N#Cc1ccc(CSc2nnc(Cc3cccs3)n2Cc2ccco2)cc1	Autophagy HCS active (no result: bCat nuc transl)
O=C(NCc1ccco1)/C(=C\C=C\c1ccccc1)NC(=O)c1ccco1	none (no result: Arbovirus inh, MT stabilizer, ABCB1 inh, ABCG2 block, Autophagy HCS)
S=C(NC1CCCCCC1)NC1CCCC1	Autophagy HCS active
O=C(Nc1ccc([N+](=O)[O-])cc1)Nc1ccc(OC(F)F)c(Cl)c1	ABCG2 block 86, Autophagy HCS active
S=c1[nH]c(-c2ccccc2)cn1/N=C/c1ccccc1Br	none
Cc1onc(-c2ccccc2Cl)c1C(=O)N1CCN(c2cccc(Cl)c2)CC1	MT stabilizer 20 (no result: bCat nuc transl)
COc1ccc(C2C(C#N)=C(N)Nc3nc4ccccc4n32)cc1 (stereo not given)	none
NS(=O)(=O)c1ccc(N/N=C/c2cn(-c3ccccc3)nc2-c2ccccc2)c([N+](=O)[O-])c1	none
COc1ccc(-c2csc(/C(C#N)=C/Nc3cc4oc5ccccc5c4cc3OC)n2)cc1	Autophagy HCS active
COc1cccc(-c2nc(-c3ccccc3)nc(N3CCN(C)CC3)c2C#N)c1	MT stabilizer 19, bCat nuc transl 50
CCCn1nnc(NC(=O)c2cccc(OCC)c2)n1	Autophagy HCS active (no result: bCat nuc transl)
O=C1CC(c2cc(Br)ccc2F)c2cc3c(cc2N1)CCC3 (stereo not given)	none
O=C(Cc1ccc(Cl)cc1)Nc1ccc(-c2cc3ccccc3oc2=O)c(Cl)c1	bCat nuc transl 102
